Data from ChEMBL document CHEMBL1166005, “Discovery of tetrahydro-beta-carbolines as inhibitors of the mitotic kinesin KSP” (Bioorg Med Chem, 2010).

Assays:
A549 = assay: Antiproliferative activity against human A549 cells after 48 hrs by SRB assay; conditions: A549, 48 h
[1] = target: T1, Kinesin-like protein KIF11 (Homo sapiens, UniProt P52732); assay: Inhibition of human Eg5 expressed in Escherichia coli assessed as microtubule-activated ATPase activity by spectrophotometry
T1 sequence (P52732 whole entry): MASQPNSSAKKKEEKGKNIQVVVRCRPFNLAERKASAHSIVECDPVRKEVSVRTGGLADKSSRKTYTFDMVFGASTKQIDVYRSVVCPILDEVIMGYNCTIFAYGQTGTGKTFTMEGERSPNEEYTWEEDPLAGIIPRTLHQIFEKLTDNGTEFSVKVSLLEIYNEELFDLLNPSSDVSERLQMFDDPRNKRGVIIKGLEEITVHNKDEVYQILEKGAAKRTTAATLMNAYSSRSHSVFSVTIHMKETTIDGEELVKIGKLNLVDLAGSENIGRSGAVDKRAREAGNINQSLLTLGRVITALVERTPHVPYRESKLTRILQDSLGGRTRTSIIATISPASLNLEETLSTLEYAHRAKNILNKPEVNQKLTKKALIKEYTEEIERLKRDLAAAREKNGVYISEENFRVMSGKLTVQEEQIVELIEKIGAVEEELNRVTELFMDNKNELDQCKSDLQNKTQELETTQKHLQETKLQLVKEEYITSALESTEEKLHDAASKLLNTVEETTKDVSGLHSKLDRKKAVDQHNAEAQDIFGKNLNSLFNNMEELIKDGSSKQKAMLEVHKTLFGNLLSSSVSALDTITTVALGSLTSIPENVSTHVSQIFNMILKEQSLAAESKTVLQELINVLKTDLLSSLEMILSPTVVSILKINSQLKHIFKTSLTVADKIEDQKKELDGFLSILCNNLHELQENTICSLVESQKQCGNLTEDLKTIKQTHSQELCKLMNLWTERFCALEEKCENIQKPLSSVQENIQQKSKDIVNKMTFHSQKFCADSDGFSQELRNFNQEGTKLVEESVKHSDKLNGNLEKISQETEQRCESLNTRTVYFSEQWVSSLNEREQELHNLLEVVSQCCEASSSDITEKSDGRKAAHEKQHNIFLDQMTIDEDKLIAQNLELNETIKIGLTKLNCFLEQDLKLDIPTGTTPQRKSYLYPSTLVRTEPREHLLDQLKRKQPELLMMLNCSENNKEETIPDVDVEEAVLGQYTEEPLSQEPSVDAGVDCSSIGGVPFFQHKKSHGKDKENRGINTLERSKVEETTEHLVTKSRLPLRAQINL
Method in brief: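 Eg5 residues 2-386 expressed from pET28a in E. coli (0.5 mM IPTG, 20 h at 20 °C), purified on SP-Sepharose then Mono-Q, and dialyzed into PIPES pH 7.5 ATPase buffer. Assay contained 20 mM PIPES pH 7.5, 5.0 mM MgCl2, 1 mM EGTA, paclitaxel-stabilized MTs, ATP and 2% DMSO. Started with ATP, 37 °C for 30 min; Pi detected by malachite green with citrate stop, A610. No-enzyme and no-MT backgrounds subtracted; means of ≥3 experiments.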

PC-3 = assay: Antiproliferative activity against human PC3 cells after 48 hrs by SRB assay; conditions: PC-3, 48 h
AGS = assay: Antiproliferative activity against human AGS cells after 48 hrs by SRB assay
HepG2 = assay: Antiproliferative activity against human HepG2 cells after 48 hrs by SRB assay; conditions: HepG2, 48 h
HT-29 = assay: Antiproliferative activity against human HT-29 cells after 48 hrs by SRB assay; conditions: HT-29, 48 h

Compound | IC50 (A549) [µM] | IC50 [1] [µM] | IC50 (PC-3) [µM] | IC50 (AGS) [µM] | IC50 (HepG2) [µM] | IC50 (HT-29) [µM]
CC(N)C(=O)N1CCc2c([nH]c3ccc(Cl)cc23)C1c1cccc(O)c1 (stereo not given) | 5.65 | 0.483 | – | – | – | –
Cc1ccc2[nH]c3c(c2c1)CCN(CCN)C3c1cccc(O)c1 (racemic) | 7.79 | 0.237 | – | – | – | –
NCCC(=O)N1CCc2c([nH]c3c(Cl)cccc23)C1c1cccc(O)c1 (racemic) | 0.94 | 0.04 | 1.28 | 1.31 | 7.47 | 5.75
NCCNC(=O)C1Cc2c([nH]c3ccccc23)C(c2cccc(O)c2)N1 (racemic) | > 10 | 0.065 | – | – | – | –
Cc1ccc2[nH]c3c(c2c1)CCN(C(=O)c1ccc(N)cc1)C3c1cccc(O)c1 (racemic) | 7.93 | 0.05 | > 10 | 8.86 | > 10 | 7.47
Cc1ccc2[nH]c3c(c2c1)CCN(CCCN)C3c1cccc(O)c1 (racemic) | 6.86 | 0.083 | – | – | – | –
Cc1ccc2[nH]c3c(c2c1)CCN(CCCCN)C3c1cccc(O)c1 (racemic) | 9.19 | 0.454 | – | – | – | –
NCCCN1CCc2c([nH]c3ccc(Cl)cc23)C1c1cccc(O)c1 (racemic) | 6.73 | 0.204 | – | – | – | –
NCCN1CCc2c([nH]c3ccc(Cl)cc23)C1c1cccc(O)c1 (racemic) | 8.7 | 0.007 | – | – | – | –
CCCC(=O)N1CCc2c([nH]c3ccc(Cl)cc23)C1c1c[nH]c2ccccc12 (racemic) | 9.11 | 0.163 | 7.29 | 7.06 | 7.64 | 5.86
Cc1ccc2[nH]c3c(c2c1)CCN(C)C3c1cccc(O)c1 (racemic) | 8.73 | 0.462 | – | – | – | –
Cc1ccc2[nH]c3c(c2c1)CCN(Cc1ccccc1)C3c1cccc(O)c1 (racemic) | 6.86 | 12.4 | – | – | – | –
CCCC(=O)N1CCc2c([nH]c3ccc(C)cc23)C1c1c[nH]c2ccccc12 (racemic) | > 10 | < 0.001 | – | – | – | –
CN1CCc2c([nH]c3ccc(Cl)cc23)C1c1cccc(O)c1 (racemic) | 1.38 | 0.664 | > 10 | 0.75 | > 10 | 7.4
CCCN1CCc2c([nH]c3ccc(Cl)cc23)C1c1cccc(O)c1 (racemic) | 1.55 | 0.169 | – | – | – | –
Oc1cccc(C2c3[nH]c4ccc(Cl)cc4c3CCN2Cc2ccccc2)c1 (racemic) | 5.7 | 0.71 | – | – | – | –

Compound | IC50 (A549) [µM] | IC50 [1] [µM] | IC50 (PC-3) [µM] | IC50 (AGS) [µM] | IC50 (HepG2) [µM] | IC50 (HT-29) [µM]
CCOC(=O)C1Cc2c([nH]c3ccccc23)C(c2cccc(O)c2)N1C(C)=O (racemic) | > 10 | 0.724 | – | – | – | –
CCOC(=O)C1Cc2c([nH]c3ccccc23)C(c2cccc(O)c2)N1C(=O)CC (racemic) | > 10 | 0.075 | – | – | – | –
CC(=O)N1CCc2c([nH]c3ccc(C)cc23)C1c1c[nH]c2ccccc12 (racemic) | > 10 | 0.051 | – | – | – | –
Nc1ccc(C(=O)N2CCc3c([nH]c4ccc(Cl)cc34)C2c2cccc(O)c2)cc1 (racemic) | 6.66 | 0.076 | 7.3 | 6.07 | 8.52 | 6.3
NCCC(=O)N1CCc2c([nH]c3ccc(Cl)cc23)C1c1c[nH]c2ccccc12 (racemic) | 1.79 | 0.043 | 1.55 | 6.16 | > 10 | 6.28
CCCC(=O)N1C(C(=O)O)Cc2c([nH]c3ccccc23)C1c1cccc(O)c1 (racemic) | > 10 | 3.45 | – | – | – | –
Cc1ccc2[nH]c3c(c2c1)CCN(C(=O)C(C)C)C3c1c[nH]c2ccccc12 (racemic) | > 10 | 0.216 | – | – | – | –
CCCC(=O)N1C(C(=O)OCC)Cc2c([nH]c3ccccc23)C1c1cccc(O)c1 (racemic) | > 10 | 0.224 | – | – | – | –
CCC(=O)N1C(C(=O)O)Cc2c([nH]c3ccccc23)C1c1cccc(O)c1 (racemic) | > 10 | 0.118 | – | – | – | –
O=C(NCCO)C1Cc2c([nH]c3ccccc23)C(c2cccc(O)c2)N1 (racemic) | > 10 | 0.29 | – | – | – | –
NCCCCN1CCc2c([nH]c3ccc(Cl)cc23)C1c1cccc(O)c1 (racemic) | 9.06 | 0.347 | – | – | – | –
CCOC(=O)C1Cc2c([nH]c3ccccc23)C(c2cccc(O)c2)N1C(=O)C(C)C (racemic) | > 10 | 0.38 | – | – | – | –
CC(C)Oc1cccc(C2c3[nH]c4ccc(Cl)cc4c3CCN2CCN)c1 (racemic) | 8.7 | – | > 10 | 8.39 | > 10 | 7.44
CC(=O)N1CCc2c([nH]c3ccc(Cl)cc23)C1c1c[nH]c2ccccc12 (racemic) | 9.8 | 0.337 | – | – | – | –
CC(C)C(=O)N1CCc2c([nH]c3ccc(Cl)cc23)C1c1c[nH]c2ccccc12 (racemic) | 6.83 | 1.7 | – | – | – | –
CCC(c1nc2cc(Cl)ccc2c(=O)n1Cc1ccccc1)N(CCCN(C)C)C(=O)c1ccc(Br)cc1 (stereo not given) [CK0106023] | 7.02 | 0.049 | > 10 | 5.1 | > 10 | 3.33
